The record followed here is ChEMBL document CHEMBL5661979, “Pharmacological inhibition of BMK1 suppresses tumor growth through promyelocytic leukemia protein” (Cancer Cell, 2010).

Series [1] deals with Mitogen-activated protein kinase kinase kinase 5 (Homo sapiens) (UniProt Q99683). As to the kind of experiment: Inhibition of MAP3K5 in human HeLa cells lysate at 10 uM pre incubated for 15 mins followed by ATP acyl phosphate probe addition and measured after 10 mins by LC-MS/MS analysis relative to control. Format: subcellular. The following applies: time 25.0 min.
Series [2] concerns the target Mitogen-activated protein kinase kinase kinase 1 (Homo sapiens, UniProt Q13233). As to the kind of experiment: Inhibition of MAP3K1 in human HeLa cells lysate at 2 uM pre incubated for 15 mins followed by ADP acyl phosphate probe addition and measured after 10 mins by LC-MS/MS analysis relative to control. Type of series: subcellular. The following applies: time 25.0 min.

Series [3] can be described thus: Toxicity in C57Bl/6 mouse assessed as effect on sodium level at 50 mg/kg, ip for 14 days (reference value: 156 mM). Format: organism-based. The following applies: in vivo, 336 h, time 14 day.
In series [4] the target is T1, Serine/threonine-protein kinase Sgk3 (Homo sapiens, UniProt Q96BR1).
T1 sequence (Q96BR1 whole entry): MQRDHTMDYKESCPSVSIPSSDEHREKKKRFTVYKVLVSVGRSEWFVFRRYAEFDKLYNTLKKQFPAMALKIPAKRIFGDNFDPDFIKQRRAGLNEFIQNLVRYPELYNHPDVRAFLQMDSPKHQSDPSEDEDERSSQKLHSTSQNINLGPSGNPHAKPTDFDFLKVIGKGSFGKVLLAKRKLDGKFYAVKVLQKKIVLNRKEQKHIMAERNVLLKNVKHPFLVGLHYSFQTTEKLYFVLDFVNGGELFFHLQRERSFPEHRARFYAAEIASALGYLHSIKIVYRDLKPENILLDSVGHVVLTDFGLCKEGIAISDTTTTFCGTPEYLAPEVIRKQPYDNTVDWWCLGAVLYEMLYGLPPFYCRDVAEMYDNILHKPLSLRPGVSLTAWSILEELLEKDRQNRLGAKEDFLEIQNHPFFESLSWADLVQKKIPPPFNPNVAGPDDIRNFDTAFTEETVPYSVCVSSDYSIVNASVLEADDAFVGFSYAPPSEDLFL
As to the kind of experiment: Inhibition of SGK3 in human HeLa cells lysate pre incubated for 15 mins followed by ADP acyl phosphate probe addition and measured after 10 mins by LC-MS/MS analysis. Type of series: subcellular.

For series [5], the target named is T2, Serine/threonine-protein kinase 3 (Homo sapiens) (UniProt Q13188).
T2 sequence (whole entry): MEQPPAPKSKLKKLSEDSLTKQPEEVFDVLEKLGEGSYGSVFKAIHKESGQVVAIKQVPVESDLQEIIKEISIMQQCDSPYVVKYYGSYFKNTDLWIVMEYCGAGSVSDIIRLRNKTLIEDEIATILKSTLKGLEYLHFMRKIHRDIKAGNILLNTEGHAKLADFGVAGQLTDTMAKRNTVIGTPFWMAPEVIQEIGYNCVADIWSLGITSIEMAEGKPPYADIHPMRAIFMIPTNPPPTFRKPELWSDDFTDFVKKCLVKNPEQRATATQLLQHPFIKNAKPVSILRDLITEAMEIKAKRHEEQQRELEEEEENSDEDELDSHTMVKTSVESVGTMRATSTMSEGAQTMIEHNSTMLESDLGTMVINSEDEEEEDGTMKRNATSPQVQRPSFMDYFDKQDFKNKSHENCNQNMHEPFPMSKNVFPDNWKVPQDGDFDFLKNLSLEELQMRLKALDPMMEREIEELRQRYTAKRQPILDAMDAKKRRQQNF
In words: Inhibition of MST2 in human HeLa cells lysate at 50 uM pre incubated for 15 mins followed by ADP acyl phosphate probe addition and measured after 10 mins by LC-MS/MS analysis relative to control. Format: subcellular. The following applies: time 25.0 min.

In series [6] the target is Cyclin-dependent kinase 13 (Homo sapiens, UniProt Q14004). In words: Inhibition of CHED in human HeLa cells lysate at 50 uM pre incubated for 15 mins followed by ADP acyl phosphate probe addition and measured after 10 mins by LC-MS/MS analysis relative to control. Format: subcellular. The following applies: time 25.0 min. In a few lines:
(§1)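 KiNativ profiling in HeLa lysate (5 mg/mL total protein). Lysate incubated 15 min with inhibitor at 50, 10, 2, 0.8 or 0 μM. ATP or ADP acylphosphate probe then added (5 μM final) and reacted 10 min. Reaction stopped with urea and analysed by targeted MS, using up to four fragment ions per kinase peptide-probe conjugate. % inhibition taken against untreated lysate. Run in duplicate.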

In series [7] the target is Mitogen-activated protein kinase kinase kinase 8 (Homo sapiens, UniProt P41279). In words: Inhibition of COT in human HeLa cells lysate pre incubated for 15 mins followed by ADP acyl phosphate probe addition and measured after 10 mins by LC-MS/MS analysis. Type of series: subcellular.
Chain of Mitogen-activated protein kinase kinase kinase 8 (P41279 whole entry): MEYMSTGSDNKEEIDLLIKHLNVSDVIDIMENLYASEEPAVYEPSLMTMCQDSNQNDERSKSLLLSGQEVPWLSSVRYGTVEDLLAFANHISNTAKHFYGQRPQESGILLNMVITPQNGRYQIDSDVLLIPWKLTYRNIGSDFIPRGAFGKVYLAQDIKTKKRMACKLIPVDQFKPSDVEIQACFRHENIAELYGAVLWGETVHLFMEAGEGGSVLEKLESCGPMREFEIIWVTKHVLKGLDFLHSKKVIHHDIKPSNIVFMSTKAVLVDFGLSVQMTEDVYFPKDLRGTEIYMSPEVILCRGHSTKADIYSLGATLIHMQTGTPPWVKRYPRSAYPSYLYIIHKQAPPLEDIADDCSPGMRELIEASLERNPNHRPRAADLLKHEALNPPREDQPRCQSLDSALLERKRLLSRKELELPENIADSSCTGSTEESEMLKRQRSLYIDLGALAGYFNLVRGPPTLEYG
Series [8] addresses T3, Dual specificity mitogen-activated protein kinase kinase 6 (Homo sapiens) (UniProt P52564).
T3 sequence (whole entry): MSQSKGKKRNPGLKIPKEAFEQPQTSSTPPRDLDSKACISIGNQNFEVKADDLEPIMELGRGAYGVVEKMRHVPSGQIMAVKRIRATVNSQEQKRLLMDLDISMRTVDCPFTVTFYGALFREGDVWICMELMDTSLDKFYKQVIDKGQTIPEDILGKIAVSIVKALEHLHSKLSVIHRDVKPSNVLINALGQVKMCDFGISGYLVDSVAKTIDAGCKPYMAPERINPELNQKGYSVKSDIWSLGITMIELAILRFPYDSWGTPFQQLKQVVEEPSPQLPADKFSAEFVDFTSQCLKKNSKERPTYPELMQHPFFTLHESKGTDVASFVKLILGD
In words: Inhibition of MAP2K6 in human HeLa cells lysate at 10 uM pre incubated for 15 mins followed by ADP acyl phosphate probe addition and measured after 10 mins by LC-MS/MS analysis relative to control. Format: subcellular. The following applies: time 25.0 min.

Series [9] concerns the target Cyclin-dependent kinase 2 (Homo sapiens, UniProt P24941). In words: Inhibition of CDK2 K2 site in human HeLa cells lysate pre incubated for 15 mins followed by ADP acyl phosphate probe addition and measured after 10 mins by LC-MS/MS analysis. Format: subcellular. In a few lines: as §1
The nature of series [10]: Inhibition of MSK1/2 in human HeLa cells lysate pre incubated for 15 mins followed by ADP acyl phosphate probe addition and measured after 10 mins by LC-MS/MS analysis. Type of series: subcellular.
A further series addresses RPS6KA1/RPS6KA2/RPS6KA3 (Homo sapiens, UniProt P51812+Q15349+Q15418). As to the kind of experiment: Inhibition of RSK1/2/3 in human HeLa cells lysate at 2 uM pre incubated for 15 mins followed by ATP acyl phosphate probe addition and measured after 10 mins by LC-MS/MS analysis relative to control. Format: subcellular. The following applies: time 25.0 min.
Series [11] has as its target Tyrosine-protein kinase receptor UFO (Homo sapiens) (UniProt P30530). In words: Inhibition of AXL in human HeLa cells lysate at 10 uM pre incubated for 15 mins followed by ADP acyl phosphate probe addition and measured after 10 mins by LC-MS/MS analysis relative to control. The following applies: time 25.0 min. Type of series: subcellular. The method, boiled down: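 KiNativ-type profiling in HeLa lysate (5 mg/mL total protein). Lysate preincubated 15 min with inhibitor at 50, 10, 2, 0.8 or 0 μM, then ATP or ADP acylphosphate probe added (5 μM final) for 10 min. Reaction stopped with urea and analysed by targeted MS, using up to four fragment ions per kinase peptide-probe conjugate. % inhibition calculated against untreated lysate. Duplicate reactions.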

For series [12], the target named is Calcium/calmodulin-dependent protein kinase type II subunit delta (Homo sapiens, UniProt Q13557). As to the kind of experiment: Inhibition of CamK2d in human HeLa cells lysate at 50 uM pre incubated for 15 mins followed by ADP acyl phosphate probe addition and measured after 10 mins by LC-MS/MS analysis relative to control. Format: subcellular. The following applies: time 25.0 min.

Chain of Cyclin-dependent kinase 13 (Q14004 whole entry, looked up, the tested form may be a part): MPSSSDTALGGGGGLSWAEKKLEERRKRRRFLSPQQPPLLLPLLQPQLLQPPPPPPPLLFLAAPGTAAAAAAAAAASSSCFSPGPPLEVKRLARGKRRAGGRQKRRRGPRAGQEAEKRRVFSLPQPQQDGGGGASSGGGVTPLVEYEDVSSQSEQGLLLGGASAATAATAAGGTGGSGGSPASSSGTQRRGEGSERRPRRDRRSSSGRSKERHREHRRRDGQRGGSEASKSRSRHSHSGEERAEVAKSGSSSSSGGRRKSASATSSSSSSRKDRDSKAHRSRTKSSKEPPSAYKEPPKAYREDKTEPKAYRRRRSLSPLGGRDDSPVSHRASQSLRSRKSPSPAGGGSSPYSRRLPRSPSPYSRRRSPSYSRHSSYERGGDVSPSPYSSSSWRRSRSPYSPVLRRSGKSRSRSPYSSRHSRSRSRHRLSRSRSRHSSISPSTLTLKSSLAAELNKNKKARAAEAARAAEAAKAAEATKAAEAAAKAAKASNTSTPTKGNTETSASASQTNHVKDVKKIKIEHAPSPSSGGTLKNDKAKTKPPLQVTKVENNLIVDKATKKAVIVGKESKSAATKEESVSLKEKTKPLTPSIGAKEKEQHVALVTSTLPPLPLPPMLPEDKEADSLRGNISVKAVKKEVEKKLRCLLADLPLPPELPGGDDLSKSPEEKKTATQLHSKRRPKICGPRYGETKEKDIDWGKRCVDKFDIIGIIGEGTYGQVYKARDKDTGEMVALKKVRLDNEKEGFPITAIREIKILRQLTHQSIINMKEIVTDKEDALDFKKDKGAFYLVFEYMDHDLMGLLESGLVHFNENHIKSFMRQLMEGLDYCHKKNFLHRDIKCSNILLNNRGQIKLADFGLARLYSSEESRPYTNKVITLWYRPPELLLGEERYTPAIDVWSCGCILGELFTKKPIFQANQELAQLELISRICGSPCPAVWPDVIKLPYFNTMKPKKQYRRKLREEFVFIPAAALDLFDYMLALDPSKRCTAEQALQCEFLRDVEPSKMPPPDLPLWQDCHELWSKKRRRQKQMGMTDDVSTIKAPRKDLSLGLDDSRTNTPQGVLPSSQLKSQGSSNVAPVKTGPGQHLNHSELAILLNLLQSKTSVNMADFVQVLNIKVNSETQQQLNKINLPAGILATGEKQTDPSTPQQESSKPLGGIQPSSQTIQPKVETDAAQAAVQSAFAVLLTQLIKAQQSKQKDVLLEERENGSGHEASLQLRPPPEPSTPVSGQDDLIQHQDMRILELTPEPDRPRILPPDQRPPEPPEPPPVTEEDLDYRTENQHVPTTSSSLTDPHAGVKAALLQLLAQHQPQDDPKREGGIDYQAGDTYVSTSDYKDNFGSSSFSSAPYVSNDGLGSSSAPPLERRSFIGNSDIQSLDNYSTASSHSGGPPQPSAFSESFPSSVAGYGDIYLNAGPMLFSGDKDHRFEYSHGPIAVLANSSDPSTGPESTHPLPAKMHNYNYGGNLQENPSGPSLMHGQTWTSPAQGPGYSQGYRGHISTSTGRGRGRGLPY
Chain of Tyrosine-protein kinase receptor UFO (Homo sapiens) (P30530 whole entry, the tested form may be a part): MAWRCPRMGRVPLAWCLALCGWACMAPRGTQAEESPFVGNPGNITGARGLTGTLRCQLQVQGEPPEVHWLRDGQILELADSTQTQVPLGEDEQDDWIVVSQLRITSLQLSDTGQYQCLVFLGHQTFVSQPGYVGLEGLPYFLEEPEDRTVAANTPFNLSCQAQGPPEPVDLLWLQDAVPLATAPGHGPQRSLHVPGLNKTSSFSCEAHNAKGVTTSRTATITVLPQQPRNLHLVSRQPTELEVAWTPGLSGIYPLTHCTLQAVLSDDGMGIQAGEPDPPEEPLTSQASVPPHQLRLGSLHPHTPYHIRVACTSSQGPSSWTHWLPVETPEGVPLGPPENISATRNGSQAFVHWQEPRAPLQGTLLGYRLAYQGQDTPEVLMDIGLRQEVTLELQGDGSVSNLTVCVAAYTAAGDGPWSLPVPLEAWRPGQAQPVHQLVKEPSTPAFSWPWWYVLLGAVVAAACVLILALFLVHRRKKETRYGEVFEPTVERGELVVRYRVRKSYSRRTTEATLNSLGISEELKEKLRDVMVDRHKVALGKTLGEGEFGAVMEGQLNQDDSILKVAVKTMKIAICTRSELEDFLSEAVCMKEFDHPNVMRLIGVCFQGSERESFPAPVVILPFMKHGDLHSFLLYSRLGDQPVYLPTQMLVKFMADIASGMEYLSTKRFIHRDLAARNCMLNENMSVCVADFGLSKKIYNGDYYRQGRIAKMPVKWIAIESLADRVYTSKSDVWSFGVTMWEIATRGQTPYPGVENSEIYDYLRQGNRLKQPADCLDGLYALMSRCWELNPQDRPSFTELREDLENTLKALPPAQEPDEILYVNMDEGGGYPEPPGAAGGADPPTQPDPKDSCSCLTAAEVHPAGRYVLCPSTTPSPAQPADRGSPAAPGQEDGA
Chain of RPS6KA1/RPS6KA2/RPS6KA3 (P51812 whole entry, looked up): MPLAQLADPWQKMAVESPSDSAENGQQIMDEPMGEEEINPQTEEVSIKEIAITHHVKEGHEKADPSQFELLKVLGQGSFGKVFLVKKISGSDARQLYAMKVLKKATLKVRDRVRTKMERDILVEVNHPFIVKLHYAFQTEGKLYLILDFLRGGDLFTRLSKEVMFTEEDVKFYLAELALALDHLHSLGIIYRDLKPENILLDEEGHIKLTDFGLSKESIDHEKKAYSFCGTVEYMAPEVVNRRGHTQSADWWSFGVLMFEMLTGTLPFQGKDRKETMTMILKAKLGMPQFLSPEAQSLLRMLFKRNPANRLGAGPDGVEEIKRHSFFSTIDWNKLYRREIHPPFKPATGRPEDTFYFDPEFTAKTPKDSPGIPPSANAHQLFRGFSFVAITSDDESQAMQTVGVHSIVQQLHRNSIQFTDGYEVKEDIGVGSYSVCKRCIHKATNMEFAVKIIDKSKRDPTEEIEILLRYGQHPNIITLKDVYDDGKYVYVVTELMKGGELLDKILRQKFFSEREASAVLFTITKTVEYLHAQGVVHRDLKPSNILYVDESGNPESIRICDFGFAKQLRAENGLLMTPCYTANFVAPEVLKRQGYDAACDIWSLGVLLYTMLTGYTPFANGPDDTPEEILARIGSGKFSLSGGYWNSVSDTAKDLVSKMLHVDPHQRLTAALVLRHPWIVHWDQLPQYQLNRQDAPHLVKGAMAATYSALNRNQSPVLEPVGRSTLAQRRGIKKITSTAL
Chain of RPS6KA1/RPS6KA2/RPS6KA3 (Q15349 whole entry, looked up): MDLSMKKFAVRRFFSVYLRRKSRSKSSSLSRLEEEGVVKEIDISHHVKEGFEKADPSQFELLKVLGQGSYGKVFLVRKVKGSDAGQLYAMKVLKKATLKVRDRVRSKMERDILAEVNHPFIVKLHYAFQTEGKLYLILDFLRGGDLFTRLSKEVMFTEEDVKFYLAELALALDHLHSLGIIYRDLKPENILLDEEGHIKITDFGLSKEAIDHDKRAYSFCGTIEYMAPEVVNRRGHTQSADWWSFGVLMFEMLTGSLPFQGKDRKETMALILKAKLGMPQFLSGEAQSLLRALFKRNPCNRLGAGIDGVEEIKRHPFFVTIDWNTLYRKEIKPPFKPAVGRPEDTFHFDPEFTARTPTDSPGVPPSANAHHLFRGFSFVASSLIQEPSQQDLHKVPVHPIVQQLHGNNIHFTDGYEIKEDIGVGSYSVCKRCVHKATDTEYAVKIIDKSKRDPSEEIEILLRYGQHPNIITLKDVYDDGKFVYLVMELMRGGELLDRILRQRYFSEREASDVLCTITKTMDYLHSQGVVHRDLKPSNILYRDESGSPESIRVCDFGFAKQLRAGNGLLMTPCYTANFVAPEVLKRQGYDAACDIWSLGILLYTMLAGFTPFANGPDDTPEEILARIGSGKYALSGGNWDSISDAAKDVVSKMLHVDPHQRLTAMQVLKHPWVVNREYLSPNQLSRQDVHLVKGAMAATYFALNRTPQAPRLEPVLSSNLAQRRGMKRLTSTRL
Chain of RPS6KA1/RPS6KA2/RPS6KA3 (Q15418 whole entry, looked up): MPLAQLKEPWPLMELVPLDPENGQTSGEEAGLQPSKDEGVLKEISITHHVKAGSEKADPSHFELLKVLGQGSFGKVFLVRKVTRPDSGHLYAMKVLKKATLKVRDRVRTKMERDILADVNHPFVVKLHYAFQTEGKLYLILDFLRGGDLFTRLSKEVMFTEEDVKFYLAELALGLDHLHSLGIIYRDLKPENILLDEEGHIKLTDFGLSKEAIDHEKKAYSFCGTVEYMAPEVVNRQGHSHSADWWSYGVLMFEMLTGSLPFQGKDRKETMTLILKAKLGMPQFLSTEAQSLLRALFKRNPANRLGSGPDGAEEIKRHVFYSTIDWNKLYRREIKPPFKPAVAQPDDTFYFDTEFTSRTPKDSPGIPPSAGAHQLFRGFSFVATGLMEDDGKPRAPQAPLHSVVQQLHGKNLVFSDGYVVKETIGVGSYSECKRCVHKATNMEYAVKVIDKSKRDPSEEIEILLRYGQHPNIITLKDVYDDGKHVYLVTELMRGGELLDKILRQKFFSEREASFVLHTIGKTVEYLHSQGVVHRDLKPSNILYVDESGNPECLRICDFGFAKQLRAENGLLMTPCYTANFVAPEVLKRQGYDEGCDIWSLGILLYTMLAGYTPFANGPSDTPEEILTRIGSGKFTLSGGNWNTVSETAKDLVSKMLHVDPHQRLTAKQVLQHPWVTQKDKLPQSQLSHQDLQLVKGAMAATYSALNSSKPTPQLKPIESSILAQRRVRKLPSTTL

Regarding `CCOc1cc(N2CCC(O)CC2)ccc1Nc1ncc2c(n1)N(C)c1ccccc1C(=O)N2C`, the inhibition (usually the drop in the measured response relative to a control, in per cent) in series [1] came to 12.5%; in [2] it was 11.5%; in [5], 7.2%; in series [6], 12%; in series [8] it was 5.6%; on RPS6KA1/RPS6KA2/RPS6KA3, 11.6%. The inhibition in [11] was -5.1%; in series [12], 10.3%. Moreover, the Activity in series [3] is 143 mM. The IC50 in series [4], in [7], in series [9] and in [10] was greater than 50 µM throughout.
